Source: ChEMBL document CHEMBL5046236, “Synthesis and structure-activity relationship study of new biaryl amide derivatives and their inhibitory effects against hepatitis C virus” (Eur J Med Chem, 2022)

What was measured:
Huh-7.5 = assay: (§1) Cytotoxicity against human Huh7.5 cells assessed as inhibition of cell growth measured after 96 hrs by MTT assay; assay type: toxicity, cell-based; conditions: huh-7.5, 96 h
In short: (§2)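 Huh7.5 cells in DMEM with 10% heat-inactivated FBS, seeded at 3.0 × 10⁴ cells/cm²; after 24 h, fresh medium with compound added (DMSO stocks, eight 1:5 serial dilutions).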

Hepatitis C virus = assay: Antiviral activity against Hepatitis C virus infected in human Huh7.5 cells assessed as inhibition of viral replication incubated for 72 hrs by qRT-PCR analysis; assay type: functional, organism-based, Hepacivirus hominis; conditions: Huh7.5, 72 h
[1] = Selectivity index, ratio of CC50 for cytotoxicity against human Huh7.5 cells to EC50 for antiviral activity against Hepatitis C virus infected in human Huh7.5 cells; assay type: toxicity, cell-based; conditions: read-out: Ratio CC50/EC50
[2] = biological target: DNA dC->dU-editing enzyme APOBEC-3G (Homo sapiens) (UniProt Q9HC16); assay: Inhibition of Vif-mediated human A3G degradation in HEK-293T cells cotransfected with hA3G and Vif at 20 uM by western blot analysis relative to control; assay type: cell-based
In short: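 293T cells cotransfected with hA3G and Vif expression vectors, then treated with compounds at 20 μM; MG132 proteasome inhibitor as positive control, DMSO-treated cells as comparator for hA3G degradation.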

[3] = Acute toxicity in ip dosed Kunming mouse assessed as lethal dose measured after 7 days; assay type: organism-based; conditions: in vivo, 168 h, time 7 day
In short: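 Single intraperitoneal dose at 50, 100, 150 or 200 mg/kg, n = 6 per group. Animals watched closely for 7 days. Median lethal dose (LD₅₀) estimated from deaths across the dose groups.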

[4] = as §1; assay type: toxicity, cell-based, Huh-7.5; conditions: Huh7.5 cells; in short: as §2
[5] = Aqueous Solubility of compound at pH 7 measured after 10 mins by HPLC-UV analysis; assay type: physicochemical; conditions: buffer

Chain of DNA dC->dU-editing enzyme APOBEC-3G (Homo sapiens) (Q9HC16 whole entry): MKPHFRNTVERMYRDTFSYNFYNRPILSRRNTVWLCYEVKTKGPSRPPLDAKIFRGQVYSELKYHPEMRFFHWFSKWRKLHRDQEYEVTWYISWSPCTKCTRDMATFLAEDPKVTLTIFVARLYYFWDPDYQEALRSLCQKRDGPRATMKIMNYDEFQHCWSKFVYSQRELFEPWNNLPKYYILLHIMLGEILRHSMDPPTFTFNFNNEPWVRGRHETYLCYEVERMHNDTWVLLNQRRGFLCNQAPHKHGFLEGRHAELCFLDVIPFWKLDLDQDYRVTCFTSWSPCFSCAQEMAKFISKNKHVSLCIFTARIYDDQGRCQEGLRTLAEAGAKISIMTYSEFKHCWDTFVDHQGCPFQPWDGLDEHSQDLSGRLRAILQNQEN

Row | SMILES | CC50 (Huh-7.5) [µM] | EC50 (Hepatitis C virus) [µM] | selectivity ratio [1] | inhibition [2] [%] | LD50 [3] [mg/kg] | CC50 at 96 h [4] [µM] | solubility at 10 min [5] [µg/mL]
1 | CCC(=O)Nc1cc(C(=O)Nc2ccc(CN3CCN(C)CC3)c(C(F)(F)F)c2)ccc1OC | 35.3 | 1.48 | 24 | > 50 | – | – | –
2 | COc1ccc(NC(=O)c2ccc3c(c2)NC(=O)CO3)cc1 | 77.3 | 7.46 | 10 | 25 | – | – | –
3 | COc1ccc(NC(=O)c2ccc3c(c2)NCCO3)cc1 | 153 | > 22.2 | – | < 25 | – | – | –
4 | CN1CCN(Cc2ccc(NC(=O)c3ccc(OCCCCl)c(C(F)(F)F)c3)cc2C(F)(F)F)CC1 | 13.4 | 0.13 | 99.6 | – | – | – | –
5 | CCC(=O)Nc1cc(C(=O)Nn2c(C)nnc2S)ccc1OC | > 200 | 14.4 | > 14 | > 50 | – | – | –
6 | CCC(=O)Nc1cc(C(=O)Nc2ccc(N3CCN(C)CC3)cc2)ccc1OC | > 200 | > 22.2 | – | – | – | – | –
7 | CCC(=O)Nc1cc(C(=O)Nc2ccc(OC)cc2)ccc1OC(C)C | 113 | 1.1 | 103 | < 25 | – | – | –
8 | CN1CCN(Cc2ccc(NC(=O)c3ccc(OCCCCCl)c([N+](=O)[O-])c3)cc2C(F)(F)F)CC1 | 3.74 | 0.1 | 37 | – | – | – | –
9 | COc1ccc(NC(=O)c2ccc(OCCCN3CCN(C)CC3)c(N)c2)cc1 | – | – | – | < 25 | – | – | –
10 | CC(C)Oc1ccc(C(=O)Nc2ccc(N(C)C)cc2)cc1NC(=O)C(C)Br (configuration not stated) | 7.9 | 4.34 | 2 | – | – | – | –
11 | CN1CCN(Cc2ccc(NC(=O)c3ccc(OCCCl)c([N+](=O)[O-])c3)cc2C(F)(F)F)CC1 | 9.04 | 0.044 | 204 | – | – | – | –
12 | CN(C)C1CCN(Cc2ccc(NC(=O)c3ccc(OCCCCl)c([N+](=O)[O-])c3)cc2C(F)(F)F)CC1 | 5.5 | 0.38 | 14 | – | – | – | –
13 | CCCOc1ccc(C(=O)Nc2ccc(OC)cc2)cc1NC(=O)CC | 106 | 1.55 | 68 | 25 | – | – | –
14 | CCC(=O)Nc1cc(C(=O)Nc2ccc(OC)cc2)ccc1OCCCN(C)C | 154 | > 22.2 | – | > 50 | – | – | –
15 | COc1ccc(NC(=O)c2ccc(OC(C)C)c([N+](=O)[O-])c2)cc1 | 23.4 | 2.86 | 8 | < 25 | – | – | –
16 | CN1CCN(Cc2ccc(NC(=O)c3ccc(OCCCCl)c(N)c3)cc2C(F)(F)F)CC1 | 12.9 | 1.18 | 10.9 | – | – | – | –
17 | CCC(=O)Nc1cc(C(=O)Nc2ccc(CN3CCN(C)CC3)cc2)ccc1OC | > 200 | > 22.2 | – | 25 | – | – | –
18 | CN1CCN(Cc2ccc(NC(=O)c3ccc(OCCCCl)c([N+](=O)[O-])c3)cc2C#N)CC1 | 15.5 | 0.65 | 23 | – | – | – | –
19 | CC(C)Oc1ccc(C(=O)Nc2ccc(CN3CCN(C)CC3)c(C(F)(F)F)c2)cc1N | 21.6 | 1.32 | 16 | – | – | – | –
20 | CN1CCN(Cc2ccc(NC(=O)c3ccc(OCCCCl)c([N+](=O)[O-])c3)cc2C(F)(F)F)CC1 | 6.8 | 0.044 | 154 | – | < 100 | – | –
21 | CCC(=O)Nc1cc(C(=O)Nc2ccc(N(C)C)cc2)ccc1OC(C)C | 80.6 | 6.03 | 13 | – | – | – | –
22 | CCC(=O)Nc1cc(C(=O)Nc2ccc(OC)cc2)ccc1OCCCN1CCOCC1 | 49.2 | > 22.2 | – | – | – | – | –
23 | CN1CCN(Cc2ccc(NC(=O)c3ccc(OCCCCl)c([N+](=O)[O-])c3)cn2)CC1 | – | 0.083 | 151 | – | – | 12.6 | –
24 | CC1CN(Cc2ccc(NC(=O)c3ccc(OCCCCl)c([N+](=O)[O-])c3)cc2C(F)(F)F)CC(C)O1 (configuration not stated) | 2.3 | 0.174 | 13.3 | – | – | – | –
25 | CC(C)Oc1ccc(C(=O)Nc2ccc(CN3CCN(C)CC3)c(C(F)(F)F)c2)cc1[N+](=O)[O-] | 3.5 | 0.095 | 39 | < 25 | – | – | –
26 | CN1CCN(Cc2ccc(NC(=O)c3ccc(OCCCCl)c(Cl)c3)cc2C(F)(F)F)CC1 | 4.1 | 0.58 | 7 | – | – | – | –
27 | CCCOc1ccc(C(=O)Nc2ccc(OC)cc2)cc1[N+](=O)[O-] | – | – | – | < 25 | – | – | –
28 | CCC(=O)Nc1cc(C(=O)Nc2ccc(CN3CCN(C)CC3)c(C(F)(F)F)c2)ccc1OCCCCl | 7.87 | 0.22 | 36.3 | – | – | – | –

Row | SMILES | CC50 (Huh-7.5) [µM] | EC50 (Hepatitis C virus) [µM] | selectivity ratio [1] | inhibition [2] [%] | LD50 [3] [mg/kg] | CC50 at 96 h [4] [µM] | solubility at 10 min [5] [µg/mL]
29 | O=C(Nc1ccc(CN2CCOCC2)c(C(F)(F)F)c1)c1ccc(OCCCCl)c([N+](=O)[O-])c1 | 6.1 | 0.315 | 19.3 | – | – | – | –
30 | CCC(=O)Nc1cc(C(=O)Nc2ccc(N(C)C)cc2)ccc1OC | 171 | 2.56 | 66 | < 25 | – | – | –
31 | CCC(=O)Nc1cc(C(=O)Nc2ccc(OC)cc2)ccc1OCCCCl | 158 | 7.41 | 21 | – | – | – | –
32 | CN1CCN(Cc2ccc(NC(=O)c3ccc(OCCCCl)c(S(N)(=O)=O)c3)cc2C(F)(F)F)CC1 | 5.47 | 1.14 | 6.2 | – | – | – | –
33 | COc1ccc(NC(=O)c2ccc(OCCCCl)c([N+](=O)[O-])c2)cc1 | 39.7 | 2.39 | 17 | < 25 | – | – | –
34 | CC(C)Oc1ccc(C(=O)Nc2ccc(N(C)C)cc2)cc1N | 72.1 | 7.41 | 10 | – | – | – | –
35 | CC1CCN(c2ccc(NC(=O)c3ccc(OCCCCl)c([N+](=O)[O-])c3)cn2)CC1 | 9.2 | 0.64 | 14.4 | – | – | – | –
36 | CN1CCN(Cc2ccc(NC(=O)c3ccc(OCCCCl)c(F)c3)cc2C(F)(F)F)CC1 | 8.8 | 0.49 | 18.9 | – | – | – | –
37 | CCC(=O)Nc1cc(C(=O)Nc2ccc(OC)cc2)ccc1OC | 109 | 1.3 | 84 | > 50 | – | – | –
38 | O=C(Nc1ccc(CN2CC(C(=O)O)C2)c(C(F)(F)F)c1)c1ccc(OCCCCl)c([N+](=O)[O-])c1 | > 200 | 4.72 | > 42 | – | – | – | –
39 | CN(C)C1CN(Cc2ccc(NC(=O)c3ccc(OCCCl)c([N+](=O)[O-])c3)cc2C(F)(F)F)C1.Cl | – | – | – | – | – | – | 7800
40 | COc1ccc(C(=O)Nc2ccc(N(C)C)cc2)cc1[N+](=O)[O-] | 88.2 | 4.07 | 22 | > 50 | – | – | –
41 | CN(C)C1CCN(Cc2ccc(NC(=O)c3ccc(OCCCCl)c([N+](=O)[O-])c3)cc2C(F)(F)F)C1 (configuration not stated) | 5.8 | 0.051 | 113 | – | – | – | –
42 | CCC(=O)Nc1cc(C(=O)Nc2ccc(CN3CCN(C)CC3)c(C(F)(F)F)c2)ccc1OC(C)C | 15.3 | 0.3 | 51 | – | – | – | –
43 | CCC[C@H](NC(=O)[C@@H]1[C@H]2CCC[C@H]2CN1C(=O)[C@@H](NC(=O)[C@@H](NC(=O)c1cnccn1)C1CCCCC1)C(C)(C)C)C(=O)C(=O)NC1CC1 | 23.7 | – | – | – | – | – | –
44 | COc1ccc2c(O[C@@H]3C[C@H]4C(=O)N[C@]5(C(=O)NS(=O)(=O)C6CC6)CC5/C=C\CCCCN(C)C(=O)[C@@H]4C3)cc(-c3nc(C(C)C)cs3)nc2c1C (single isomer, unassigned) | 38 | 0.008 | 4760 | – | – | – | –
45 | CCC(=O)Nc1cc(C(=O)Nc2ccc(-c3cc4ccccc4[nH]3)cc2)ccc1OC | 65.6 | 7.41 | 9 | > 50 | – | – | –
46 | CN1CCN(Cc2ccc(NC(=O)c3ccc(OCCCCCCl)c([N+](=O)[O-])c3)cc2C(F)(F)F)CC1 | 2.14 | 0.06 | 36 | – | – | – | –
47 | CN(C)C1CN(Cc2ccc(NC(=O)c3ccc(OCCCCl)c([N+](=O)[O-])c3)cc2C(F)(F)F)C1 | 7.8 | 0.021 | 371 | – | – | – | –
48 | CCOc1ccc(C(=O)Nc2ccc(OC)cc2)cc1NC(=O)CC | 73.2 | 1.47 | 48 | 25 | – | – | –
49 | CC(C)Oc1ccc(C(=O)Nc2ccc(CN3CCN(C)CC3)c(C(F)(F)F)c2)cc1NC(=O)C(C)Br (configuration not stated) | 8.7 | 0.32 | 27 | – | – | – | –
50 | CC(C)Oc1ccc(C(=O)Nc2ccc(N(C)C)cc2)cc1[N+](=O)[O-] | 50 | 3.1 | 16 | – | – | – | –
51 | COc1ccc(NC(=O)c2ccc(OCCCN(C)C)c([N+](=O)[O-])c2)cc1 | 126 | 8.96 | 14 | < 25 | – | – | –
52 | COc1ccc(C(=O)Nc2cc(OC)c(OC)c(OC)c2)cc1NC(=O)C(C)Br (configuration not stated) | 15 | 2.1 | 7 | – | – | – | –
53 | COc1ccc(NC(=O)c2ccc(OCCCN3CCN(C)CC3)c([N+](=O)[O-])c2)cc1 | – | – | – | < 25 | – | – | –
54 | CCC(=O)Nc1cc(C(=O)Nc2ccc(OC)cc2)ccc1OCCCN1CCN(C)CC1 | 126 | 13.5 | 9.4 | > 50 | – | – | –
55 | COc1ccc(NC(=O)c2ccc(OCCCN(C)C)c(N)c2)cc1 | – | – | – | < 25 | – | – | –
